# Where a chain is given by its changes, count along the chain named.
# Tests used:
# Details in all cases: stereoisomer not certain
# [1] = tested on: T1, OR7G2
# T1 sequence (whole entry): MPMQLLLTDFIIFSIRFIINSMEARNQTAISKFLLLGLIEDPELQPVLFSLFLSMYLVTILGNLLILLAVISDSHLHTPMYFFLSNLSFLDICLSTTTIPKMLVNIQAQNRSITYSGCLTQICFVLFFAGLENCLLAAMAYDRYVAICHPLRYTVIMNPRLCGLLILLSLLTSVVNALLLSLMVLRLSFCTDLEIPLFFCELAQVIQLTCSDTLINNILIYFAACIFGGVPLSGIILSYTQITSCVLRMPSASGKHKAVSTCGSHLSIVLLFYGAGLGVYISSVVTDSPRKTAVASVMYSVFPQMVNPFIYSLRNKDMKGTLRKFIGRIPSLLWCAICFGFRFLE
# Summary of the method: (§1)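 Whether a receptor–molecule pair is responsive (active) rests on the original authors' judgment that its measured signal was statistically different from baseline. Pairs without that judgment are non-responsive (inactive). Sources used varied assay methods, commonly transient luciferase assays in mammalian cell lines.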
# [2] = biological target: T2, OR7G3 (Homo sapiens) (UniProt Q8NG95)
# T2 sequence (whole entry): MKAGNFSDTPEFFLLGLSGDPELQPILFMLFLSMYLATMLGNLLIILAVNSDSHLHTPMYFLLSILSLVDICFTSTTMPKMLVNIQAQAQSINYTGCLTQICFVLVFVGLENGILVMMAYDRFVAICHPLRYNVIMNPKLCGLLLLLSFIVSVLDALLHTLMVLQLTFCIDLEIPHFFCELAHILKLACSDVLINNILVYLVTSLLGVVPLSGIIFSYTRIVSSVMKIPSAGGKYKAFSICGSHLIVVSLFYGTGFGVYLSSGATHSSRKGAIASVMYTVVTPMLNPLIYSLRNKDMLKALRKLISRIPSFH
# Summary of the method: as §1
# [3] = tested on: T3, OR7G3 M29V
# T3 sequence (whole entry): T2 sequence (whole entry) with M29V
# Summary of the method: as §1
# [4] = biological target: T4, OR8A1 (Homo sapiens) (UniProt Q8NGG7)
# T4 sequence (whole entry): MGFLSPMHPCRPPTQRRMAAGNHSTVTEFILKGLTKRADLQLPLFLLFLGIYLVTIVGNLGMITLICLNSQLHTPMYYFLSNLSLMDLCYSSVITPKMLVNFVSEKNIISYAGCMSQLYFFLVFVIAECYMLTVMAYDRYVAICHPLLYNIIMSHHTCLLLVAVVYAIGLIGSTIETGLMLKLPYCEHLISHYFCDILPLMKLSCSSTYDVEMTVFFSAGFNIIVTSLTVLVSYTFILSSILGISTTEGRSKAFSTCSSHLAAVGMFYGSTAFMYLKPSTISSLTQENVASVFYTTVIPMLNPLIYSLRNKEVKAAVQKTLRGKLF
# Summary of the method: as §1
# [5] = biological target: T5, OR8B12 (Homo sapiens) (UniProt Q8NGG6)
# T5 sequence (whole entry): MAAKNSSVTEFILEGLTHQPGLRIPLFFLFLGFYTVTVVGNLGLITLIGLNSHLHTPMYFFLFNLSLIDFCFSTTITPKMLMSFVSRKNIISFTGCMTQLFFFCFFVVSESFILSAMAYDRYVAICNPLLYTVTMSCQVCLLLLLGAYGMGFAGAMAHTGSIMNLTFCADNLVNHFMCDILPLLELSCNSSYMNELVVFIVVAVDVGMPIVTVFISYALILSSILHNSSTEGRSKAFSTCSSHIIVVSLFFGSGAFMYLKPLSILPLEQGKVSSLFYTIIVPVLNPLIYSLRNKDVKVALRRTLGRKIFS
# Summary of the method: as §1
# [6] = biological target: T6, OR8B2 (Homo sapiens) (UniProt Q96RD0)
# T6 sequence (whole entry): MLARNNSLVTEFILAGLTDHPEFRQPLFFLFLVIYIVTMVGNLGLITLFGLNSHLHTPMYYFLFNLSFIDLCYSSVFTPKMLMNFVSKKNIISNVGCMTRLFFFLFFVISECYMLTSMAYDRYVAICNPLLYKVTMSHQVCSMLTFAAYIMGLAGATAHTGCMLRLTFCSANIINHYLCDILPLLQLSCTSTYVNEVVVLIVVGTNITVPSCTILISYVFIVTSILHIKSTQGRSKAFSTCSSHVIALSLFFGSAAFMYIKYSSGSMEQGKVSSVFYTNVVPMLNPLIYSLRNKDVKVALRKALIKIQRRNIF
# Summary of the method: as §1
# [7] = tested on: T7, OR8B2 L164F
# T7 sequence (whole entry): T6 sequence (whole entry) with L164F
# Summary of the method: as §1
# [8] = tested on: T8, OR8B2 S273F
# T8 sequence (whole entry): T6 sequence (whole entry) with S273F
# Summary of the method: as §1
# [9] = biological target: T9, OR8B3 (Homo sapiens) (UniProt Q8NGG8)
# T9 sequence (whole entry): T6 sequence (whole entry) with R24Q, I34V, T47I, N94Y, R100Q, T205I, T208M
# Summary of the method: as §1
# [10] = tested on: T10, OR8B3 H20R Q24R M114I
# T10 sequence (whole entry): T6 sequence (whole entry) with H20R, I34V, T47I, N94Y, R100Q, M114I, T205I, T208M
# Summary of the method: as §1
# [11] = tested on: T11, OR8B3 H20R Q24R Y113H
# T11 sequence (whole entry): T6 sequence (whole entry) with H20R, I34V, T47I, N94Y, R100Q, Y113H, T205I, T208M
# Summary of the method: as §1
# [12] = tested on: T12, OR8B3 H20R Q24R
# T12 sequence (whole entry): T6 sequence (whole entry) with H20R, I34V, T47I, N94Y, R100Q, T205I, T208M
# Summary of the method: as §1
# [13] = biological target: T13, OR8B4 (Homo sapiens) (UniProt Q96RC9)
# T13 sequence (whole entry): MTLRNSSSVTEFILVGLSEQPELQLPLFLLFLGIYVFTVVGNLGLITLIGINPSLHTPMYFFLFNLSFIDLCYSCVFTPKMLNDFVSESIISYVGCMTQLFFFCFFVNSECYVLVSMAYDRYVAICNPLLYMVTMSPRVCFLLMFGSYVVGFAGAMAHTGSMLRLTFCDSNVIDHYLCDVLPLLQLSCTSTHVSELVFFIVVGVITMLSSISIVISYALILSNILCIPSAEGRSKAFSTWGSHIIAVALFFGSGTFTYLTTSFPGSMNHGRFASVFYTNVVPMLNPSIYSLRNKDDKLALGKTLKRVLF
# Summary of the method: as §1
# [14] = tested on: T14, OR8B4
# T14 sequence (whole entry): T13 sequence (whole entry) with E22G
# Summary of the method: as §1
# [15] = biological target: T15, OR8B8 (Homo sapiens) (UniProt Q15620)
# T15 sequence (whole entry): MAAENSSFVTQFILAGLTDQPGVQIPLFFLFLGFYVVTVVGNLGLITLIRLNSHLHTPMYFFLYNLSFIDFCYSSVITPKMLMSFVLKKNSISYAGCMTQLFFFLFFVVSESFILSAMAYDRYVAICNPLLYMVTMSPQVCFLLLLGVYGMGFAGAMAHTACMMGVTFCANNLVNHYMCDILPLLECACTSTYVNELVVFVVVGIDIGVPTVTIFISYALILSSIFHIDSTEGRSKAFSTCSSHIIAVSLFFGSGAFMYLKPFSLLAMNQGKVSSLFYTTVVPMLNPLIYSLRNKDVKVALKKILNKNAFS
# Summary of the method: as §1
# [16] = tested on: T16, OR8B8 L101P
# T16 sequence (whole entry): T15 sequence (whole entry) with L101P
# Summary of the method: as §1
# [17] = biological target: T17, OR8D1 (Homo sapiens) (UniProt Q8WZ84)
# T17 sequence (whole entry): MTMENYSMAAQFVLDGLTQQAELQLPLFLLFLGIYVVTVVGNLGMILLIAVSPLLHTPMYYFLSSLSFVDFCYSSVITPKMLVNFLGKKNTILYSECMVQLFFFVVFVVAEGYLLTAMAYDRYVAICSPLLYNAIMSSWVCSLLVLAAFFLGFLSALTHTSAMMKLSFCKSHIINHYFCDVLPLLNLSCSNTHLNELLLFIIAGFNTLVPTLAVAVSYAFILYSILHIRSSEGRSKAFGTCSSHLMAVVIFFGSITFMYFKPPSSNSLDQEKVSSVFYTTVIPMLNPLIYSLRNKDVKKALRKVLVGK
# Summary of the method: as §1
# [18] = tested on: T18, OR8D1 C127G L194P
# T18 sequence (whole entry): T17 sequence (whole entry) with C127G, L194P
# Summary of the method: as §1
# [19] = tested on: T19, OR8D1 L194P
# T19 sequence (whole entry): T17 sequence (whole entry) with L194P
# Summary of the method: as §1
# [20] = biological target: T20, OR7G2 (Homo sapiens) (UniProt Q8NG99)
# T20 sequence (whole entry): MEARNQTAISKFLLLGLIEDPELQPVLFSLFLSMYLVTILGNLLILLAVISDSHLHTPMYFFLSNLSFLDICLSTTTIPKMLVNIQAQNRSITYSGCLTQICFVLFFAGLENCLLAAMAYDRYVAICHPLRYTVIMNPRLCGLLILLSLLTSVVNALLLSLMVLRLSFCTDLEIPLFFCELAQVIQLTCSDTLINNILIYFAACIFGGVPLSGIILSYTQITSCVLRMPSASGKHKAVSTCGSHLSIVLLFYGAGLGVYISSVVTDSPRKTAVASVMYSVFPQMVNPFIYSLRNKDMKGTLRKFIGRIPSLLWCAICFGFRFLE
# Summary of the method: as §1
# 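Further: active if original authors judged signal statistically different from baseline.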
smiles,measurement,setting,value
CCC1OC(=O)C(O)=C1C (configuration not stated),odorant receptor agonist call,[1],inactive
same,odorant receptor agonist call,[2],inactive
same,odorant receptor agonist call,[3],inactive
same,odorant receptor agonist call,[4],inactive
same,odorant receptor agonist call,[5],inactive
same,odorant receptor agonist call,[6],inactive
same,odorant receptor agonist call,[7],inactive
same,odorant receptor agonist call,[8],inactive
same,odorant receptor agonist call,[9],inactive
same,odorant receptor agonist call,[10],inactive
same,odorant receptor agonist call,[11],inactive
same,odorant receptor agonist call,[12],inactive
same,odorant receptor agonist call,[13],inactive
same,odorant receptor agonist call,[14],inactive
same,odorant receptor agonist call,[15],inactive
same,odorant receptor agonist call,[16],inactive
same,odorant receptor agonist call,[17],active
same,odorant receptor agonist call,[18],inactive
same,odorant receptor agonist call,[19],inactive
COC(=O)C=Cc1ccccc1,odorant receptor agonist call,[17],inactive
CC1CCCCCCCCCCCCC(=O)C1 (configuration not stated),odorant receptor agonist call,[20],inactive
same,odorant receptor agonist call,[2],inactive
same,odorant receptor agonist call,[4],inactive
same,odorant receptor agonist call,[5],inactive
same,odorant receptor agonist call,[6],inactive
same,odorant receptor agonist call,[9],inactive
same,odorant receptor agonist call,[13],inactive
same,odorant receptor agonist call,[15],inactive
same,odorant receptor agonist call,[17],inactive
CCCC(S)CCOC(C)=O (configuration not stated),odorant receptor agonist call,[1],inactive
same,odorant receptor agonist call,[2],inactive
same,odorant receptor agonist call,[3],inactive
same,odorant receptor agonist call,[4],inactive
same,odorant receptor agonist call,[5],inactive
same,odorant receptor agonist call,[6],inactive
same,odorant receptor agonist call,[7],inactive
same,odorant receptor agonist call,[8],inactive
same,odorant receptor agonist call,[9],inactive
same,odorant receptor agonist call,[10],inactive
same,odorant receptor agonist call,[11],inactive
same,odorant receptor agonist call,[12],inactive
same,odorant receptor agonist call,[13],inactive
same,odorant receptor agonist call,[14],inactive
same,odorant receptor agonist call,[15],inactive
same,odorant receptor agonist call,[16],inactive
same,odorant receptor agonist call,[17],inactive
same,odorant receptor agonist call,[18],inactive
same,odorant receptor agonist call,[19],inactive
CCC(S)C(C)CO (configuration not stated),odorant receptor agonist call,[20],inactive
same,odorant receptor agonist call,[2],inactive
same,odorant receptor agonist call,[4],inactive
same,odorant receptor agonist call,[5],inactive
same,odorant receptor agonist call,[6],inactive
same,odorant receptor agonist call,[9],inactive
same,odorant receptor agonist call,[13],inactive
same,odorant receptor agonist call,[15],inactive
same,odorant receptor agonist call,[17],inactive
CC1=C(O)C(=O)C(C)O1 (configuration not stated),odorant receptor agonist call,[1],inactive
same,odorant receptor agonist call,[2],inactive
same,odorant receptor agonist call,[3],inactive
same,odorant receptor agonist call,[4],inactive
same,odorant receptor agonist call,[5],inactive
same,odorant receptor agonist call,[6],inactive
same,odorant receptor agonist call,[7],inactive
same,odorant receptor agonist call,[8],inactive
same,odorant receptor agonist call,[9],inactive
same,odorant receptor agonist call,[10],inactive
same,odorant receptor agonist call,[11],inactive
same,odorant receptor agonist call,[12],inactive
same,odorant receptor agonist call,[13],inactive
same,odorant receptor agonist call,[14],inactive
same,odorant receptor agonist call,[15],inactive
same,odorant receptor agonist call,[16],inactive
same,odorant receptor agonist call,[17],inactive
same,odorant receptor agonist call,[18],inactive
same,odorant receptor agonist call,[19],inactive
CC1=CCC(C(C)C)C=C1 (configuration not stated),odorant receptor agonist call,[17],inactive
CCCC(=O)OC,odorant receptor agonist call,[17],inactive
CCCCCC(=O)OCC,odorant receptor agonist call,[17],inactive
CCCCCCCC(=O)OCC,odorant receptor agonist call,[17],inactive
CCCCCCCCC1CCC(=O)O1 (configuration not stated),odorant receptor agonist call,[17],inactive
O=C1CCOc2ccccc21,odorant receptor agonist call,[6],active
CCC(=O)C(C)=O,odorant receptor agonist call,[17],inactive
C=C(C)c1ccc(C)cc1,odorant receptor agonist call,[17],inactive
CCC1OC(C)=C(O)C1=O (configuration not stated),odorant receptor agonist call,[1],inactive
same,odorant receptor agonist call,[2],inactive
same,odorant receptor agonist call,[3],inactive
same,odorant receptor agonist call,[4],inactive
same,odorant receptor agonist call,[5],inactive
same,odorant receptor agonist call,[6],inactive
same,odorant receptor agonist call,[7],inactive
same,odorant receptor agonist call,[8],inactive
same,odorant receptor agonist call,[9],inactive
same,odorant receptor agonist call,[10],inactive
same,odorant receptor agonist call,[11],inactive
same,odorant receptor agonist call,[12],inactive
same,odorant receptor agonist call,[13],inactive
same,odorant receptor agonist call,[14],inactive
same,odorant receptor agonist call,[15],inactive
same,odorant receptor agonist call,[16],inactive
same,odorant receptor agonist call,[17],inactive
same,odorant receptor agonist call,[18],inactive
same,odorant receptor agonist call,[19],inactive
COc1cccc(OC)c1O,odorant receptor agonist call,[17],inactive
CC(=O)c1c(C)c([N+](=O)[O-])c(C(C)(C)C)c([N+](=O)[O-])c1C,odorant receptor agonist call,[20],inactive
same,odorant receptor agonist call,[2],inactive
same,odorant receptor agonist call,[4],inactive
same,odorant receptor agonist call,[5],inactive
same,odorant receptor agonist call,[6],inactive
same,odorant receptor agonist call,[9],inactive
same,odorant receptor agonist call,[13],inactive
same,odorant receptor agonist call,[15],inactive
same,odorant receptor agonist call,[17],inactive
CCCCCC(=O)C(C)C(C)=O (configuration not stated),odorant receptor agonist call,[20],inactive
same,odorant receptor agonist call,[2],inactive
same,odorant receptor agonist call,[4],inactive
same,odorant receptor agonist call,[5],inactive
same,odorant receptor agonist call,[6],inactive
same,odorant receptor agonist call,[9],inactive
same,odorant receptor agonist call,[13],inactive
same,odorant receptor agonist call,[15],inactive
same,odorant receptor agonist call,[17],inactive

# Reference: the M2OR odorant receptor database
